Data on 5 compounds can be found in PMC3058861 (Archives of biochemistry and biophysics, 2010).

Each structure is given as a SMILES string. Converted amounts (≈) assume the structure as drawn. Structures can show the parent of a compound that is named as a salt. Where two headings read alike, the source gives them in different places.

For orientation: Km means the substrate concentration at which the rate is half of its maximum. As a reminder, the Vmax is the rate approached at saturating substrate. As usually defined, the solubility is the concentration that dissolves in the medium under given conditions.

Data set [1] deals with T1, hSULT2A1 (Homo sapiens, UniProt Q06520).
T1 sequence (Q06520 1-285): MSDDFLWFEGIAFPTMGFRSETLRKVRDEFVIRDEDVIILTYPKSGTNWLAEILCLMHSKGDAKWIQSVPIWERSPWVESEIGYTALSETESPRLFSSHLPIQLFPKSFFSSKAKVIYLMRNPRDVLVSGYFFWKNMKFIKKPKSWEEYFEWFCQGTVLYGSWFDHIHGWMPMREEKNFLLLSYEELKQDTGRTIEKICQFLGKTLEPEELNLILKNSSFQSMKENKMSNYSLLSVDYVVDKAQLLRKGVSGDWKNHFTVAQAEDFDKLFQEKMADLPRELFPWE
To be noted: sulfation of pregnenolone; cited from earlier work.

For data set [2], the target named is T1, hSULT2A1. Briefly: Kinetics of DHEA sulfation catalyzed by recombinant hSULT2A1. The format is biochemical. To be noted: for substrate inhibition by DHEA: 0.1-2.0 μM DHEA; for substrate inhibition by PAPS: 1.0-300 μM PAPS.
For another data set, the target named is T2, hSULT2A1-PAP complex (Homo sapiens, UniProt Q06520).
T2 sequence (Q06520 1-285): T1 sequence (Q06520 1-285)
Briefly: Ligand binding to the hSULT2A1-PAP complex by intrinsic tryptophan fluorescence.

Data set [3] is described as follows: Determination of DHEA solubility by light scattering. The class given is physicochemical. The conditions noted are these: potassium phosphate buffer, pH 7, aqueous buffer.
A further data set addresses T3, hSULT2A1-DHEAS complex (Homo sapiens, UniProt Q06520).
T3 sequence (Q06520 1-285): T1 sequence (Q06520 1-285)
The class given is binding. To be noted: for Kd: enzyme pretreated with 80 μM (0.08 mM) DHEAS. A digest of the protocol: (§1)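 Purified recombinant hSULT2A1 at 25 nM (dimer basis) was equilibrated 15 min, then pretreated with 80 μM DHEA or 80 μM DHEAS. Test ligand (1.0–300 μM) was added stepwise with stirring at 37 ± 2 °C, and intrinsic tryptophan fluorescence was read after each addition. Data were fitted to a two-site Adair model, with Kd taken as the reciprocal association constants. Triplicates, mean ± SD.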

The target of the next data set is T4, hSULT2A1-DHEA complex (Homo sapiens, UniProt Q06520).
T4 sequence (Q06520 1-285): T1 sequence (Q06520 1-285)
As to the kind of experiment: Ligand binding to the hSULT2A1-DHEA complex by intrinsic tryptophan fluorescence. The conditions noted are these: read-out: Kd2(app); enzyme pretreated with 80 μM (0.08 mM) DHEA. A digest of the protocol: as §1

The target in data set [4] is T1, hSULT2A1. As to the kind of experiment: Ligand binding to ligand-free hSULT2A1 by intrinsic tryptophan fluorescence. To be noted: read-out: dissociation constant (hyperbolic single site); ligand-free enzyme, pH 7.0, 37 °C.
The mark [5] stands for this setting: 0.25-20 μM DHEA, 200 μM PAPS, pH 7.0, 37 °C, substrate inhibition equation.
[6] abbreviates: read-out: Kd2(app), in the presence of 100 μM (0.1 mM) PAP.

As for `CC(=O)[C@H]1CC[C@H]2[C@@H]3CC=C4C[C@@H](O)CC[C@]4(C)[C@H]3CC[C@]12C` [pregnenolone], the “catalytic efficiency (kcat/Km) with hSULT2A1 relative to hSULT2B1 and hSULT2B2” value on hSULT2A1 [1] is 3-8 fold.

Take `C[C@]12CC[C@H](O)CC1=CC[C@@H]1[C@@H]2CC[C@]2(C)C(=O)CC[C@@H]12` [DHEA, dehydroepiandrosterone (5-androsten-3β-ol-17-one)]: the “substrate inhibition by DHEA” value on hSULT2A1 [2] (intermediate PAPS 5.0 – 60 μM) is listed as “substrate inhibition was observed”. Also, on hSULT2A1 [2] (lowest (1.0 μM) and highest (100 and 300 μM) PAPS), the “substrate inhibition by DHEA” value is listed as “substrate inhibition was not evident”. In addition, at hSULT2A1 [2] (setting [5]), the “Kis (substrate inhibition constant)” value came out at 8 ± 3 µM, the Km was 0.8 ± 0.3 µM and the Vmax turned out to be 245 ± 40 nmol/min/mg. In addition, at hSULT2A1-PAP complex (setting [6]), the Kd was 22 ± 3.2 µM. In data set [3], this compound gave a solubility of 80 µM (≈ 23.1 µg/mL).

Consider `Nc1ncnc2c1ncn2[C@@H]1O[C@H](COP(=O)(O)OS(=O)(=O)O)[C@@H](OP(=O)(O)O)[C@H]1O` [PAPS, 3′-phosphoadenosine 5′-phosphosulfate], for which the “Kd2(app) relative to Kd1(app)” value at hSULT2A1-DHEAS complex (enzyme pretreated with 80 μM DHEAS) was “over 200 fold”. In addition, the Kd at hSULT2A1-DHEAS complex (read-out: Kd1(app)) was determined as 1.3 ± 0.4 µM; at hSULT2A1-DHEAS complex (read-out: Kd2(app)), 315 ± 27 µM. The results for the “substrate inhibition by PAPS” value at hSULT2A1 [2] (80 μM DHEA), on hSULT2A1 [2] (DHEA 0.1 μM - 2.0 μM) and at hSULT2A1 [2] (DHEA 5.0 μM or 20 μM) were “significant substrate inhibition”, “no indication that PAPS displayed substrate inhibition” and “did not exhibit substrate inhibition”, respectively.

Consider `Nc1ncnc2c1ncn2[C@@H]1O[C@H](COP(=O)(O)O)[C@@H](OP(=O)(O)O)[C@H]1O` [PAP, adenosine 3′,5′-diphosphate], for which the values for the Kd on hSULT2A1-DHEA complex and on hSULT2A1-DHEAS complex (read-out: Kd2(app)) were 243 ± 27 µM and 415 ± 75 µM, respectively.

For the compound `C[C@]12CC[C@H](OS(=O)(=O)O)CC1=CC[C@@H]1[C@@H]2CC[C@]2(C)C(=O)CC[C@@H]12` [DHEAS, dehydroepiandrosterone sulfate], the Kd on hSULT2A1 [4] is 7.2 ± 0.3 µM; on hSULT2A1-PAP complex (read-out: Kd1(app), in the presence of 100 μM (0.1 mM) PAP), 3.3 ± 0.2 µM; on hSULT2A1-PAP complex (setting [6]), 3.3 ± 0.2 µM; at hSULT2A1-PAP complex (read-out: Kd(app) (hyperbolic single site), in the presence of 100 μM PAP), 3.3 ± 0.2 µM.
